Data set [1] is described as follows: Secondary structural content by CD spectroscopy. Type of data set: physicochemical. The following applies: 25 °C, protein 5 μM, 50 mM Tris–HCl pH 7.5, 150 mM NaCl, 0.1% β‐mercaptoethanol, CDSSTR.
Data set [2] is classed as physicochemical. Particulars: CD at 220 nm, protein 7 μM, 50 mM Tris–HCl pH 7.5, 150 mM NaCl, 0.1% β‐mercaptoethanol.
Data set [3] concerns C‐terminal domain of the HCoV‐229E N protein. Put plainly: Sedimentation velocity analytical ultracentrifugation: self-association. Type of data set: binding. Particulars: N245–389 in the absence of the C‐terminal tail peptide. The gist of the method: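 C-terminal His6-tagged N-protein domain (residues 245–389) was bacterially expressed (1 mM IPTG, 37 °C, 6 h) and purified on Ni–NTA. Runs were at 20 °C and 42,000 rpm, read at 280 nm every 420 s, at 50, 30 and 10 μM protein in 50 mM Tris–HCl pH 7.5, 150 mM NaCl, 0.1% β-mercaptoethanol. Data were fit to a continuous size distribution (0.1–20.0 S).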

B1: N245–376: truncated C‐terminal domain of the HCoV‐229E N protein, extended C‐terminal tail that includes residue 376 (protein)
chain: QKPRWKRQPNDDVTSNVTQCFGPRDLDHNFGSAGVVANGVKAKGYPQFAELVPSTAAMLFDSHIVSKESGNTVVLTFTTRVTVPKDHPHLGKFLEELNAFTREMQQHPLLNPSALEFNPSQTSPATAEPVRD
modifications: left off: His6, C-terminal, state not stated
For B1, in data set [1], the “Disordered (random coil) content” value turned out to be 15%, the Helix content amounted to 47%, the Sheet content is recorded as 22% and the Turn content is given as 16%. Besides, in data set [2], the “melting temperature (Tm)” value was 36.7 °C.

B2: N245–382: truncated C‐terminal domain of the HCoV‐229E N protein, extended C‐terminal tail that includes residue 382 (protein)
chain: QKPRWKRQPNDDVTSNVTQCFGPRDLDHNFGSAGVVANGVKAKGYPQFAELVPSTAAMLFDSHIVSKESGNTVVLTFTTRVTVPKDHPHLGKFLEELNAFTREMQQHPLLNPSALEFNPSQTSPATAEPVRDEVSIET
modifications: left off: His6, C-terminal, state not stated
B2: in data set [1], the “Disordered (random coil) content” value was 13%, the Helix content was 43%, the Sheet content amounted to 25% and the Turn content was 19%. In data set [2], the “melting temperature (Tm)” value is “above 70 °C”.

B3: N245–389: truncated C‐terminal domain of the HCoV‐229E N protein, extended C‐terminal tail that includes residue 389 (protein)
chain: QKPRWKRQPNDDVTSNVTQCFGPRDLDHNFGSAGVVANGVKAKGYPQFAELVPSTAAMLFDSHIVSKESGNTVVLTFTTRVTVPKDHPHLGKFLEELNAFTREMQQHPLLNPSALEFNPSQTSPATAEPVRDEVSIETDIIDEVN
modifications: left off: His6, C-terminal, state not stated
As to B3, the S-value of dimer result in data set [3] (20 °C, dimer) is given as “approximately 2.85”. This molecule gave a S-value of octamer in data set [3] (20 °C, octamer) of approximately 7.75. The molecule further returned a S-value of tetramer in data set [3] (20 °C, tetramer) of approximately 5.30. In addition, the “molecular mass corresponding to S-value, dimer” value in data set [3] (dimer) is reported as 31 kDa. Besides, the “molecular mass corresponding to S-value, octamer” value in data set [3] (octamer) is reported as 131 kDa. Besides, the “molecular mass corresponding to S-value, tetramer” value in data set [3] (tetramer) is 69 kDa. In data set [1], the “Disordered (random coil) content” value is 13%, the Helix content worked out at 45%, the Sheet content was 26% and the Turn content is listed as 16%. For the same molecule, the “melting temperature (Tm)” value in data set [2] is “above 70 °C”.

B4: N245–370: truncated C‐terminal domain of the HCoV‐229E N protein, extended C‐terminal tail that includes residue 370 (protein)
chain: QKPRWKRQPNDDVTSNVTQCFGPRDLDHNFGSAGVVANGVKAKGYPQFAELVPSTAAMLFDSHIVSKESGNTVVLTFTTRVTVPKDHPHLGKFLEELNAFTREMQQHPLLNPSALEFNPSQTSPAT
modifications: left off: His6, C-terminal, state not stated
As to B4, in data set [1], the “Disordered (random coil) content” value was determined as 17%, the Helix content is listed as 46%, the Sheet content is listed as 23% and the Turn content is recorded as 14%. For the same molecule, the “melting temperature (Tm)” value in data set [2] is 36.2 °C.
